# Screens as filed in PubChem.
# Only some compounds are listed: those with a hit (about 4.5% of all), similar ones and a draw of the others.
# GPR7 antagonist: human neuropeptides B/W receptor 1 antagonism. AID 1861. actives 1.1% (n = 290,000). P48145. inhibition, % at 4.4 µM. GPR7-expressing cells, fluorescence antagonist assay; in the data active means inhibition above about 16%, passing the limit was not always enough;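 further: cells stimulated with the agonist NPW; 0% = agonist with vehicle and 100% = vehicle without agonist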
# Target sequence (P48145 whole entry, looked up): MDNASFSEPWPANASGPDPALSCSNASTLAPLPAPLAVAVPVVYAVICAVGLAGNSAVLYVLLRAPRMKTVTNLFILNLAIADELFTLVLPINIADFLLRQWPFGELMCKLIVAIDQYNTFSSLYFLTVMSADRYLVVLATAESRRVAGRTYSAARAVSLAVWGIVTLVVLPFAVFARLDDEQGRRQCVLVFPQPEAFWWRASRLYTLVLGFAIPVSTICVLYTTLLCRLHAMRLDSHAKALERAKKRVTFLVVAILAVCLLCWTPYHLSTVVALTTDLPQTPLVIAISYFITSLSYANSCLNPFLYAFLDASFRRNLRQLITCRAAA
# CHO parental Ca: counter-screen: ATP calcium response change in parental CHO cells; parental CHO-K1, ATP-induced calcium, Fluo-8 fluorescence; inhibition, % at 5.6 µM; actives 0.63% (n = 330,000); AID 463079;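 active means inhibition above that plate's mean sample inhibition plus 3 SD, cut at about 26% in these data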;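 further: 0% = ATP-challenged DMSO wells and 100% = DMSO wells without ATP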
#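 Material – parental CHO cells · Reagent – ATP stimulus · Compound – single nominal dose of 5.6 µM per compound · Detection – Fluo-8 fluorescence · Read-out basis – percent inhibition of calcium signal · Controls – ATP-challenged DMSO wells low, unchallenged DMSO wells high · Repeats – no replicates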
# TAAR1 ag: human TAAR1 agonism; CHO RD-HGA16 TAAR1, Fluo-8 calcium fluorescence; vehicle wells 0%, saturating PEA agonist 100%; activation, % at 3 µM; actives 0.99% (n = 360,000);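 active means activation above the mean activation of all test compounds in the run plus 3 SD, cut at about 38% in these data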
# Target sequence (Q96RJ0 whole entry, looked up): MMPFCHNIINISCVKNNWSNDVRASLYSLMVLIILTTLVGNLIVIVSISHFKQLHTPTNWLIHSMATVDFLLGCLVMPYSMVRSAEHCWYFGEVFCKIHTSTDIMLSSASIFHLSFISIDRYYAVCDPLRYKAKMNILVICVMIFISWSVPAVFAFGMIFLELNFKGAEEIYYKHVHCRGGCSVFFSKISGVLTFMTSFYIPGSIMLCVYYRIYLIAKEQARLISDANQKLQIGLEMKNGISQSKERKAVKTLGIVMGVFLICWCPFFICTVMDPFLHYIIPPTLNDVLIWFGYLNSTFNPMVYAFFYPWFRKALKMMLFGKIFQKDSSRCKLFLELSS
#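 System: CHO-derived RD-HGA16 cells with stable Gα16 and human TAAR1 / Times: 17-24 h plating, Fluo-8 75 min 37 °C, 30 min RT / Technique: calcium-sensitive Fluo-8 signal, excitation 470-495, emission 515-575 nm / Measure: % activation relative to PEA EC100 response / Benchmarks: DMSO and PEA EC100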
# TAAR1 antagonist: antagonists of human TAAR1 | actives 1.5% (n = 360,000) | AID 624466 | inhibition, % at 3 µM | CHO RD-HGA16 TAAR1, Fluo-8 calcium fluorescence, antagonist | Q96RJ0;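 active means inhibition above a per-plate cutoff, the mean inhibition of test compounds on that plate plus 3 SD, cut at about 49% in these data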;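 further: 0% = DMSO plus EC80 beta-PEA response and 100% = DMSO alone without agonist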
#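 Assay system: RD-HGA16 CHO cells with stable hTAAR1 and Gα16 / Reagent: EC80 β-phenethylamine stimulus / Doses: 3 µM, single point / Timing: dye loading 75 min at 37 °C, then 30 min room temperature / Measured by: Fluo-8 intracellular calcium dye fluorescence, real-time kinetic reads / Controls: vehicle wells and EC80 agonist wells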
# OX1R antag-1: blocks the human orexin 1 receptor. O43613. OX1R-expressing cells, FRET antagonist read-out. inhibition, % at 6.6 µM. actives 1.8% (n = 330,000). AID 485270; in the data active means inhibition mostly above about 38%, no sharp cut-off; inactive means mostly below about 40%;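 further: 0% = agonist challenge alone and 100% = reference antagonist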
# OX1R antag-2: human HCRTR1 antagonism; O43613; CHO/OX1R cells, Fluo-8 calcium fluorescence, orexin A; inhibition, % at 5 µM; actives 0.43% (n = 330,000); AID 434989;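 active means inhibition above its plate's threshold, mean inhibition of all tested compounds on the plate plus 3 SD, cut at about 37% in these data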;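 further: 0% = orexin A challenge wells and 100% = SB-334867-A antagonist wells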
# GPR7 antag conf: confirmation of human GPR7 antagonists | shares compounds with GPR7 antagonist | GPR7-expressing cells, calcium fluorescence antagonist mode | inhibition, % at 4.4 µM | actives 52% (n = 2,400) | AID 1952; in the data active means inhibition above about 24%;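 further: stimulated with the GPR7 agonist NPW; 0% = agonist plus vehicle and 100% = vehicle alone without agonist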
# MCHR1 antag: antagonizes human MCHR1, a GPR7 antagonist counter-screen; shares compounds with GPR7 antagonist; MCHR1-expressing cells, fluorescence antagonist assay; inhibition, % at 4.4 µM; actives 62% (n = 2,400); in the data active means inhibition above about 22%;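 further: 0% = vehicle with agonist and 100% = vehicle without agonist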
# The depositor's hits bear a star; · = no result given.
SMILES,GPR7 antagonist,CHO parental Ca,TAAR1 ag,TAAR1 antagonist,OX1R antag-1,OX1R antag-2,GPR7 antag conf,MCHR1 antag
CN(C)CCNc1nc2sc3c(c2c(=O)n1Cc1ccccc1)CCCCC3,40*,·,25,16,·,·,35*,58*
CN1CCCN(C(=O)c2cc(-c3ccc(Cl)c(Cl)c3Cl)nc3ccccc23)CC1,21*,-10,3,1,14,-11,31*,39*
CC(C(=O)Nc1nccs1)c1ccc([N+](=O)[O-])cc1 (stereo unspecified),37*,1,33,9,20,-8,18,10
CCCCNC(=NCc1cccc(C(F)(F)F)c1)Nc1ccccc1,44*,-23,18,13,15,-23,49*,31*
COCCCN1C(=O)C(CC(=O)NCc2cccs2)CC(C(=O)N(C(C)C)C(C)C)=C1C (stereo unspecified),·,·,4,-16,·,·,·,·
O=C(Nc1ccc(N2CCN(C(=O)c3ccccc3)CC2)cc1)c1ccc2c(c1)OCCO2,15,-8,8,12,26,-5,·,·
O=[N+]([O-])c1ccc(C[n+]2cccc3ccccc32)cc1,-11,1,7,-21,64,5,·,·
Cc1ccc(NC(=O)CN(C)C(=O)CSc2nccn2C)cc1,·,-11,1,-9,1,-3,·,·
O=C1c2[nH]nc(-c3ccccc3)c2C(c2cccc(C(F)(F)F)c2)N1c1ccccc1 (stereo unspecified),·,·,0,-61,·,·,·,·
CCN(Cc1ccccc1)C(c1ccccn1)c1nnnn1C(C)(C)CC (stereo unspecified),22*,-12,3,-12,15,9,25*,56*
CC(NC(=O)c1ccc(N(C)C)cc1)C1CC2CCC1C2 (stereo unspecified),0,·,17,-5,·,·,·,·
CS(=O)(=O)Nc1ccc(-c2cnc3cccnn23)cc1,·,·,7,-23,·,·,·,·
CCN1CCSc2ccc(C(=O)NCc3cc(Br)ccc3OC)cc21,-3,-2,1,-19,25,-27,·,·
O=C(CNSc1ccc([N+](=O)[O-])cc1[N+](=O)[O-])OCc1ccccc1,·,·,0,5,·,·,·,·
CN(C)c1ccc(Nc2ccc([N+](=O)[O-])cn2)cc1,24*,4,-4,-13,43*,-13,41*,19
CCCn1cc(C(=O)Nc2ccc(Oc3cccnc3)cc2)c2ccccc21,·,·,0,18,·,·,·,·
COc1cc(/C=N/NC(=O)Nc2cccc3nsnc23)cc(OC)c1OC,3,·,6,10,·,·,·,·
COc1ccc(CCNC(=O)COC(=O)c2ccc(Br)o2)cc1OC,29*,-10,13,2,14,-12,-14,16
O=C(C(=O)N1CCN(S(=O)(=O)c2ccccc2)CC1)c1cccc(C(F)(F)F)c1,·,·,1,-6,·,·,·,·
Cc1cc(C(=O)CSc2ccc(F)cc2)cc(C)c1O,-1,-14,3,30,13,-37,·,·
CCc1nn2c(N)c(/C=C3\C=Nc4ccccc43)c(=O)nc2s1,0,-23,2,7,13,-12,·,·
Cc1ccc2nc3c(cc(C(=O)NCc4ccco4)c(=N)n3C3CCCC3)c(=O)n2c1,-13,-10,-2,-17,30,-28,·,·
CC(NC(=O)c1ccc(C#N)cc1)C1CC2CCC1C2 (stereo unspecified),23*,-12,-3,14,9,-19,-4,13
CC1CCCC(NC(=O)c2cccc(S(=O)(=O)N3CCCCC3)c2)C1C (stereo unspecified),2,-14,-2,-36,0,-26,·,·
Cc1cccc2sc(N(CCCN(C)C)C(=O)c3ccc4ncsc4c3)nc12,26*,-18,6,7,18,-11,39*,29*
SMILES,GPR7 antagonist,CHO parental Ca,TAAR1 ag,TAAR1 antagonist,OX1R antag-1,OX1R antag-2,GPR7 antag conf,MCHR1 antag
Cc1nnc(NCc2n[nH]c(=O)c3ccccc23)c2ccccc12,22*,-7,8,-10,1,-20,6,-7
CC(C)n1cc(CN2CCCC(C(=O)Nc3cccc(-c4cc5ccccc5[nH]4)c3)C2)cn1 (stereo unspecified),27*,1,40*,35,-3,-11,42*,56*
Cc1ccccc1NC(=O)c1cccc(C(=O)Nc2ccccc2C)n1,33*,-23,3,20,6,-39,11,37*
COc1cc(CC(=O)Nc2sccc2C(N)=O)cc(OC)c1OC,-11,-24,8,13,35,5,·,·
O=C(O)CSc1nc2ccccc2s1,-9,9,0,-28,0,-11,·,·
NS(=O)(=O)c1ccc(CCNCc2cc(Cl)ccc2OCc2ccccc2)cc1,28*,6,13,37,5,-10,27*,57*
Cc1ccc(NC(=O)c2nc(S(=O)(=O)Cc3ccccc3)ncc2Cl)cc1,35*,39*,-3,28,12,38,60*,98*
CC(=C1N=C(c2ccccc2)OC1=O)c1cccs1,·,·,1,-18,·,·,·,·
CCC(c1nnnn1Cc1ccco1)N1CCN(c2cc(Cl)ccc2C)CC1 (stereo unspecified),23*,7,-2,9,9,-15,30*,52*
CCCCN1CC(COCc2ccccc2)Oc2cccc(Oc3ccc(SC)c(C)c3)c2S1(=O)=O (stereo unspecified),·,·,1,16,·,·,·,·
CCOc1ccc(N2CC(C(=O)Nc3ccncc3)CC2=O)cc1 (stereo unspecified),25*,-4,-3,14,7,-13,-8,1
CCOc1ccc(-c2cc(NC(=O)c3c(F)cccc3F)c(C(=O)O)s2)cc1,51*,·,4,25,·,·,26*,28*
CC1=NN(C(C#N)c2ccccc2)C(c2ccccc2)C1 (stereo unspecified),37*,0,-1,8,7,-7,5,-2
CC(C)c1ccc2oc(=O)cc(CN3CCCCC3)c2c1,-15,-20,0,-23,7,-19,·,·
COCCn1c(SCC#N)nnc1-c1ccccc1O,-4,0,6,-2,6,-5,·,·
